In ChEMBL document CHEMBL1152918, “Simplexins A-I, eunicellin-based diterpenoids from the soft coral Klyxum simplex” (2009):
Converted amounts (≈) assume the structure as drawn. The source made the active and inactive calls. No cut-off for these calls is given here.

Tests used:
Type in all cases: functional
[1] = tested on: Daoy; test: Cytotoxicity against human DaOY cells by MTT assay; conditions: read-out: ED50 (the source's name)
[2] = tested on: MCF7; test: Cytotoxicity against human MCF7 cells by MTT assay; conditions: read-out: ED50 (the source's name)
[3] = tested on: HeLa; test: Cytotoxicity against human HeLa cells by MTT assay; conditions: read-out: ED50 (the source's name)
[4] = tested on: HEp-2; test: Cytotoxicity against human Hep2 cells by MTT assay; conditions: read-out: ED50 (the source's name)
[5] = tested on: RAW264.7; test: Antiinflammatory activity against LPS-stimulated mouse RAW264.7 cells assessed as reduction in COX-2 level at 10 uM relative to control
How it was run: (§1)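 Immunoblot measured iNOS and COX-2 protein levels in RAW264.7 macrophages stimulated with LPS and treated at 10 μM. Levels are expressed as a percentage of cells given LPS alone.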

[6] = tested on: RAW264.7; test: Antiinflammatory activity against LPS-stimulated mouse RAW264.7 cells assessed as reduction in iNOS level at 10 uM relative to control; design: scale not given: the % may be the effect or the level left; how it was run: as §1

| Structure (SMILES) | EC50 [1] [µg/mL] | EC50 [2] [µg/mL] | EC50 [3] [µg/mL] | EC50 [4] [µg/mL] | Activity [5] | Activity [6] [%] |
| --- | --- | --- | --- | --- | --- | --- |
| CCCC(=O)O[C@H]1[C@H](C(C)C)[C@@H]2[C@@H]([C@H]3C[C@](C)(O)[C@@H](OC(C)=O)CC[C@@](C)(OC(=O)CCC)[C@@H]2O3)[C@](C)(O)[C@@H]1OC(C)=O [SIMPLEXIN C] | > 20 | > 20 | > 20 | > 20 | – | – |
| C=C1C[C@H]2O[C@H]([C@H]3[C@@H]2[C@](C)(OC(C)=O)CC[C@@H]3C(C)C)[C@](C)(OC(=O)CCC)CC[C@@H]1O [SIMPLEXIN A] | 10.4 (≈ 23 µM) | 12.1 (≈ 26.8 µM) | > 20 | 12.1 (≈ 26.9 µM) | inactive | 15.9 |
| CCCC(=O)O[C@]1(C)CC[C@H](O)[C@@](C)(O)C[C@H]2O[C@@H]1[C@H]1[C@@H]2[C@](C)(OC(C)=O)CC[C@@H]1C(C)C [SIMPLEXIN B] | > 20 | > 20 | > 20 | > 20 | – | – |
| C=CC(=O)O[C@H]1CC[C@@](C)(OC(=O)CCC)[C@@H]2O[C@H](C[C@]1(C)O)[C@@H]1[C@H]2[C@@H](C(C)C)[C@H](OC(=O)CCC)[C@@H](OC(C)=O)[C@@]1(C)O [SIMPLEXIN E] | 12.8 (≈ 20.4 µM) | 7.19 (≈ 11.5 µM) | 17.4 (≈ 27.8 µM) | 10.7 (≈ 17.2 µM) | 37.7% | 4.8 |
| CC(=O)O[C@H]1CC[C@@](C)(OC(C)=O)[C@@H]2O[C@H](C[C@]1(C)O)[C@@H]1[C@H]2[C@@H](C(C)C)[C@H](O)C[C@@]1(C)OC(C)=O [SIMPLEXIN I] | > 20 | > 20 | > 20 | > 20 | – | – |
| CCCC(=O)O[C@]1(C)CC[C@H](OC(C)=O)[C@@](C)(O)C[C@H]2O[C@@H]1[C@@H]1[C@@H](C(C)C)[C@H](O)[C@@H](OC(C)=O)[C@@](C)(O)[C@@H]12 [SIMPLEXIN F] | > 20 | > 20 | > 20 | > 20 | – | – |
| CCCC(=O)O[C@H]1[C@H](C(C)C)[C@@H]2[C@@H]([C@H]3C[C@](C)(O)[C@@H](OC(=O)CCC)CC[C@@](C)(OC(=O)CCC)[C@@H]2O3)[C@](C)(O)[C@@H]1OC(C)=O [SIMPLEXIN D] | 15.3 (≈ 23.9 µM) | 14.5 (≈ 22.7 µM) | > 20 | > 20 | inactive | 37.7 |
